Assay results reported in ChEMBL document CHEMBL2346602, “A potent bivalent Smac mimetic (SM-1200) achieving rapid, complete, and durable tumor regression in mice” (J Med Chem, 2013).
Activity calls are given as the source filed them. The rule behind the calls is not given here.

What was measured:
MDA-MB-231 [1] = assay: Induction of apoptosis in human MDA-MB-231 cells assessed as caspase-8 cleavage after 24 hrs by Western blot analysis; assay type: functional, cell-based
Outline: (§1)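 MDA-MB-231 cells were treated 24 h with graded concentrations. Lysates were made in Tris/NaCl/EDTA/SDS/NP-40 buffer with PMSF and protease inhibitors on ice, then run on 4−20% SDS-PAGE and blotted to PVDF. Blots were probed for cIAP1, cleaved PARP, and caspase-8, -9 and -3 (full-length and cleaved), with HRP chemiluminescent detection.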

Rattus norvegicus [2] = assay: Apparent volume of distribution during terminal phase in Sprague-Dawley rat at 1 mg/kg, iv; assay type: ADME, organism-based; set-up: dose 1 mg/kg, route intravenous; conditions: in vivo
[3] = AUC in Sprague-Dawley rat at 1 mg/kg, iv; assay type: ADME, organism-based; set-up: dose 1 mg/kg, route intravenous; conditions: plasma
MDA-MB-231 [4] = assay: Induction of apoptosis in human MDA-MB-231 cells assessed as PARP cleavage after 24 hrs by Western blot analysis; assay type: functional, cell-based; outline: as §1
MDA-MB-231 [5] = assay: Induction of apoptosis in human MDA-MB-231 cells assessed as caspase-3 cleavage after 24 hrs by Western blot analysis; assay type: functional, cell-based; outline: as §1
MDA-MB-231 [6] = assay: Induction of apoptosis in human MDA-MB-231 cells assessed as apoptotic cells at 10 nM after 24 hrs by trypan blue assay relative to control; assay type: functional
Outline: (§2)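 MDA-MB-231 cells were exposed to graded compound concentrations for 24 h and viability scored by trypan blue exclusion. Blue or morphologically unhealthy cells counted as dead. At least 100 cells per treatment were scored, in triplicate.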

[7] = Elimination half life in Sprague-Dawley rat at 1 mg/kg, iv; assay type: ADME, organism-based; set-up: dose 1 mg/kg, route intravenous; conditions: in vivo, read-out: beta t1/2 (converted)
MDA-MB-231 [8] = assay: Induction of apoptosis in human MDA-MB-231 cells assessed as apoptotic cells after 24 hrs by trypan blue assay; assay type: functional, cell-based; outline: as §2
MDA-MB-231 [9] = assay: Induction of apoptosis in human MDA-MB-231 cells assessed as cIAP1 degradation at 0.3 nM after 24 hrs by Western blot analysis; assay type: functional, cell-based; outline: as §1
MDA-MB-231 [10] = assay: Antitumor activity against human MDA-MB-231 cells xenografted in nude immunodeficient mouse assessed as tumor regression at 7.5 mg/kg, iv administered every week for 4 weeks measured over 76 days; assay type: functional, organism-based; set-up: dose 7.5 mg/kg
Outline: (§3)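 5 × 10⁶ MDA-MB-231 cells in 50% Matrigel injected subcutaneously, one tumor per mouse. Dosing began on day 28, at mean tumor volume 100 mm³. Tumor volume and body weight were tracked. Groups were compared by t test.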

MDA-MB-231 [11] = assay: Antitumor activity against human MDA-MB-231 cells xenografted in nude immunodeficient mouse assessed as tumor growth inhibition at 7.5 mg/kg, iv administered every week for 4 weeks measured over 76 days; assay type: functional, organism-based; set-up: dose 7.5 mg/kg; outline: as §3
MDA-MB-231 [12] = assay: Induction of apoptosis in human MDA-MB-231 cells assessed as cIAP1 degradation at 1 nM after 24 hrs by Western blot analysis; assay type: functional, cell-based; outline: as §1
MDA-MB-231 [13] = assay: Induction of apoptosis in human MDA-MB-231 cells xenografted in SCID mouse assessed as caspase 3 cleavage at 5 mg/kg, iv measured at 4 hrs by Western blot analysis; assay type: functional, organism-based; set-up: dose 5 mg/kg
Outline: (§4)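 SCID mice carried subcutaneous dorsal MDA-MB-231 xenografts (5 × 10⁶ cells with Matrigel). At about 100 mm³, mice got a single iv dose of 5 mg/kg or vehicle. They were sacrificed at set time points, and tumor lysates were Western blotted for cIAP1, XIAP, caspase-3, PARP and cleaved PARP.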

MDA-MB-231 [14] = assay: Antitumor activity against human MDA-MB-231 cells xenografted in nude immunodeficient mouse assessed as tumor regression at 10 mg/kg/week, iv after 1 week relative to vehicle-treated control; assay type: functional; outline: as §3
MDA-MB-231 [15] = assay: Induction of apoptosis in human MDA-MB-231 cells xenografted in SCID mouse assessed as PARP cleavage at 5 mg/kg, iv after 4 to 24 hrs by Western blot analysis; assay type: functional, organism-based; set-up: dose 5 mg/kg; outline: as §4
MDA-MB-231 [16] = assay: Antitumor activity against human MDA-MB-231 cells xenografted in nude immunodeficient mouse assessed as tumor regression at 10 mg/kg/week, iv after 4 weeks relative to vehicle-treated control; assay type: functional; outline: as §3
Rattus norvegicus [17] = assay: Apparent volume of distribution during terminal phase in Sprague-Dawley rat at […], iv; assay type: ADME, organism-based; set-up: dose 2.5 mg/kg, route intravenous; conditions: in vivo
[18] = AUC in Sprague-Dawley rat at […], iv; assay type: ADME, organism-based; set-up: dose 2.5 mg/kg, route intravenous; conditions: plasma
Mus musculus = assay: Toxicity in nude immunodeficient mouse xenografted with human MDA-MB-231 cells assessed as body weight change at 3 to 10 mg/kg, iv administered every week for 4 weeks measured over 76 days; assay type: organism-based; set-up: dose 3-10 mg/kg, route intravenous; conditions: in vivo, 1824 h; outline: as §3
[19] = Elimination half life in Sprague-Dawley rat at […], iv; assay type: ADME, organism-based; set-up: dose 2.5 mg/kg, route intravenous; conditions: in vivo, read-out: beta t1/2 (converted)
MDA-MB-231 [20] = assay: Induction of apoptosis in human MDA-MB-231 cells xenografted in SCID mouse assessed as cIAP1 degradation at 5 mg/kg, after 2 to 24 hrs by Western blot analysis; assay type: functional, organism-based; set-up: dose 5 mg/kg; outline: as §4
MDA-MB-231 [21] = assay: Antitumor activity against human MDA-MB-231 cells xenografted in nude immunodeficient mouse assessed as tumor regression at 3 mg/kg/week, iv after 4 weeks relative to vehicle-treated control; assay type: functional; outline: as §3
MDA-MB-231 [22] = assay: Antitumor activity against human MDA-MB-231 cells xenografted in nude immunodeficient mouse assessed as tumor regression at 3 mg/kg/week, iv after 1 week relative to vehicle-treated control; assay type: functional; outline: as §3
MDA-MB-231 [23] = assay: Induction of apoptosis in human MDA-MB-231 cells xenografted in SCID mouse assessed as decrease in XIAP level at 5 mg/kg, iv after 8 to 24 hrs by Western blot analysis; assay type: functional, organism-based; set-up: dose 5 mg/kg; outline: as §4

SMILES: CN[C@@H](C)C(=O)N[C@H]1CCCC[C@H]2CC[C@@H](C(=O)N[C@@H](c3ccccc3)c3cn(CCCCc4ccc(CCCCn5cc([C@@H](NC(=O)[C@@H]6CC[C@@H]7CCCC[C@H](NC(=O)[C@H](C)NC)C(=O)N76)c6ccccc6)nn5)cc4)nn3)N2C1=O
- Activity (MDA-MB-231 [1]): Dose-dependent effect
- Vz/F (Rattus norvegicus [2]): 1 L/kg
- AUC [3]: 221 ng·h/mL
- Activity (MDA-MB-231 [4]): Dose-dependent effect
- Activity (MDA-MB-231 [5]): Dose-dependent effect
- Activity (MDA-MB-231 [6]): >75%
- half-life [7]: 8.4 min
- Activity (MDA-MB-231 [8]): Dose-dependent effect
- Activity (MDA-MB-231 [9]): Active

SMILES: CC(=O)O[C@@]12CO[C@@H]1C[C@H](O)[C@@]1(C)C(=O)[C@H](O)C3=C(C)[C@@H](OC(=O)[C@H](O)[C@@H](NC(=O)OC(C)(C)C)c4ccccc4)C[C@@](O)([C@@H](OC(=O)c4ccccc4)[C@H]21)C3(C)C
- Activity (MDA-MB-231 [10]): inactive
- TGI (MDA-MB-231 [11]): Active

SMILES: CN[C@@H](C)C(=O)N[C@H]1CN(C(=O)Nc2ccc(NC(=O)N3CC[C@H]4CC[C@@H](C(=O)NC(c5ccccc5)c5ccccc5)N4C(=O)[C@@H](NC(=O)[C@H](C)NC)C3)cc2)CC[C@H]2CC[C@@H](C(=O)NC(c3ccccc3)c3ccccc3)N2C1=O
- Activity (MDA-MB-231 [12]): Active
- Activity (MDA-MB-231 [1]): Dose-dependent effect
- Activity (MDA-MB-231 [13]): Active
- Activity (MDA-MB-231 [4]): Dose-dependent effect
- Activity (MDA-MB-231 [14]): 88%
- Activity (MDA-MB-231 [15]): Active
- Activity (MDA-MB-231 [5]): Dose-dependent effect
- Activity (MDA-MB-231 [16]): 99%
- Vz/F (Rattus norvegicus [17]): 0.5 L/kg
- AUC [18]: 3770 ng·h/mL
- Activity (Mus musculus): Non-toxic
- half-life [19]: 4.9 h
- Activity (MDA-MB-231 [6]): >75%
- Activity (MDA-MB-231 [20]): Active
- Activity (MDA-MB-231 [8]): Dose-dependent effect
- Activity (MDA-MB-231 [21]): 93%
- Activity (MDA-MB-231 [22]): 55%
- Activity (MDA-MB-231 [23]): Active
